Measured values from the array DNA melting data of Ke et al. (doi:10.1101/2024.01.08.574731).

How the values were obtained:
[1] = folding enthalpy; higher = less favourable; fluorescence melt of hairpins on a sequencing array, two-state fit; conditions: sodium 0.088 M
Procedure, shortened: (§1)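 With Cy3 and quencher oligos annealed, library hairpins on a sequenced MiSeq flow cell were imaged for Cy3 fluorescence in 50 mM Na-HEPES pH 8.0, 25 mM NaCl, in 2.5 °C steps up to 60 °C. Melting temperature and folding enthalpy were derived from bootstrapped two-state fits of signals normalised to pre-quench Cy3 and to control constructs. Four replicates were combined by inverse variance, with fitted temperatures raised by 9.35 °C to match UV melts.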

[2] = melting temperature; fluorescence melt of hairpins on a sequencing array, two-state fit, raised by 9.35 °C to match UV melts; conditions: sodium 0.088 M
Procedure, shortened: as §1

Row | Sequence | folding enthalpy [1] [kcal/mol] | Tm [2] [°C]
1 | GATCGGTTAACCGATC ((((((....)))))) | -47.3 | 58.8
2 | GGTAGTGGAAACACTACC (((((((....))))))) | -46.8 | 62.9
3 | GCAAGGGGAAACCCTTAC (.(((((....))))).) | -14.3 | 33.6
4 | GATCACGAAAGTGCAATC ((((((....)))..))) | -10 | 28.1
5 | GATCAAGGACTTGATC ((((((....)))))) | -40 | 50.7
6 | GCACAACCGAAAGGTTGC (((..(((....)))))) | -8.1 | 37.8
7 | GATCCTCAGGAGGATC ((((((....)))))) | -30.9 | 55.2
8 | GACGAGCGAAAGCTTGTC (((.(((....))).))) | -36.8 | 61.2
9 | GTCCTCACGAAAGTGGAC (((..(((....)))))) | -17.2 | 43
10 | GCCGAGCGAAAGCACTGC ((.(.((....)).).)) | -18.8 | 36.4
11 | GATCCGTTAACGGATC ((((((....)))))) | -43.2 | 64
12 | GCGATGCGAAAGCCTCGC ((((.((....)).)))) | -40.3 | 64.6
13 | GTATGACGAAAGTCTAC (((.(((....)))))) | -16.9 | 39
14 | GCAGCGGGAAACCGCCAC (..((((....))))..) | -8.97 | 29.8
15 | GTGAGCACGAAAGTGCAC (((..(((....)))))) | -8.71 | 60.1
16 | GATCATGGTTATGATC ((((((....)))))) | -40.7 | 48.3
17 | GCTCCCTCGAAAGAGAGC (((..(((....)))))) | -19.5 | 35.6
18 | GCTTTGCGAAAGCACCGC ((..(((....)))..)) | -12.4 | 39.2
19 | GGACTGGGAAACTAGTCC (((((.(....).))))) | -32.1 | 50.2
20 | GTAGTTGCGAAAGCATAC (((..(((....)))))) | -10.9 | 31.1
21 | GCGGTGCGAAAGCTGCGC (((..((....))..))) | -32.1 | 64.2
22 | GGCCGACGAAAGTCCGCC (((.(((....))).))) | -39 | 55.1
23 | GATCTCCCTTGAGATC ((((((....)))))) | -39.4 | 52.6
24 | GAGAACGGAAACGTTCCC (.(((((....))))).) | -11.9 | 40

Row | Sequence | folding enthalpy [1] [kcal/mol] | Tm [2] [°C]
25 | GATCTCCTACGAGATC ((((((....)))))) | -34.5 | 52.4
26 | GATCAACTTGTTGATC ((((((....)))))) | -51.7 | 60.5
27 | GCGGTGAACCGC ((((....)))) | -30 | 61.1
28 | GGTTTCTCGAAAGAGACC (((..(((....)))))) | -18.8 | 32.6
29 | GGGGCGCCGAAAGGCCCC (((..(((....)))))) | -15 | 66.1
30 | GCGACTGGAAACAGTTGC ((.((((....)))).)) | -45.4 | 55.5
31 | GGTTATCCGAAAGGAACC (((..(((....)))))) | -15.2 | 30.2
32 | GATCACCGTTGTGATC ((((((....)))))) | -39.8 | 55.4
33 | GGGCTCGGAAACGAGCTC (.(((((....))))).) | -15 | 62.9
34 | GCGACAAGTCGC ((((....)))) | -30 | 58
35 | GCAAAGCGAAAGCTAAGC ((..(((....)))..)) | -12.6 | 40.3
36 | GTATGCGAAAGCAAATAC ((((((....)))..))) | -16.7 | 37.7
37 | GGGGAAGGAAACTTTCCC (((.(((....))).))) | -29 | 48.3
38 | GCTCGAGGAAACTCGAAC (.(((((....))))).) | -18.1 | 40.9
39 | GTCATCGAAAGATGGAC ((((((....))).))) | -17.6 | 43.9
40 | GGGTGACGAAAGTCCCCC (((.(((....))).))) | -28.2 | 57.9
41 | GATTGCGAAAGCAGCATC ((((((....)))..))) | -9.21 | 24.1
42 | GATCAAGACATTGATC ((((((....)))))) | -38.8 | 50.1
43 | GAGGGTGGAAACACCCCC (.(((((....))))).) | -10.7 | 44.8
44 | GTAATTCCGAAAGGATAC (((..(((....)))))) | -10.6 | 28.2
45 | GCGCCGCGAAAGCGTTGC ((..(((....)))..)) | -15.3 | 47.6
46 | GCCGCGCCGAAAGGCGGC (((..(((....)))))) | -9.11 | 67.6
47 | GATCAGACAACTGATC ((((((....)))))) | -32.3 | 45.9
48 | GAACATGGAAACATGCTC ((.((((....)))).)) | -26.5 | 35.3

Row | Sequence | folding enthalpy [1] [kcal/mol] | Tm [2] [°C]
49 | GTTAGTCGAAAGACAAAC (((.(((....))).))) | -21.9 | 41.2
50 | GTAACCGAAAGGTTATAC ((((((....)))..))) | -13.4 | 43.7
51 | TGATGGAAACATCA (((((....))))) | -22 | 41.3
52 | GAGTGTGGAAACGCACTC (((((.(....).))))) | -42.1 | 52.8
53 | GCTCTGCGAAAGCACCGC ((..(((....)))..)) | -8.79 | 31.8
54 | GGTGTCCGAAAGGAACC (((.(((....)))))) | -19.8 | 48.3
55 | GCTGGTGGAAACGTCAGC ((((..(....)..)))) | -23.9 | 43.3
56 | GAATGGCGAAAGCCTTC (((.(((....)))))) | -11.9 | 41.1
57 | GATCCACCGCTGGATC ((((((....)))))) | -39.8 | 50
58 | GATCTTCAACAAGATC ((((((....)))))) | -25.1 | 38.3
59 | GAGCGCGAAAGCGGACTC ((((((....)))..))) | -13.7 | 52.3
60 | GGTTTGGGAAACTAAACC (((((.(....).))))) | -33 | 44.7
61 | GCGGTCTGCCGC ((((....)))) | -22.7 | 62.1
62 | GATCCAGGGATGGATC ((((((....)))))) | -38.9 | 53.3
63 | CGGTGTCGGAAACGACCG (((..(((....)))))) | -11.9 | 47.5
64 | GATCTCCTCGAGATC ((((((...)))))) | -38.6 | 54.5
65 | GCGCTATCGAAAGATCGC (((..(((....)))))) | -25.6 | 44.2
66 | GGAGATGGAAACATCCCC ((.((((....)))).)) | -26.6 | 41.3
67 | GCACTCCGAAAGGACTGC (((.(((....))).))) | -18.5 | 40.4
68 | GTTTCAGGAAACTAAAAC ((((.((....)).)))) | -8.21 | 29.2
69 | GTGTAGGAAACTACAC ((((((....)))))) | -38.1 | 53.5
70 | GCGTCCGAAAGGAGACGC ((((((....)))..))) | -31.4 | 57.6
71 | GCGGTACGCCGC ((((....)))) | -13.5 | 67
72 | GCTCAAGGAAACTCGAGC ((((.((....)).)))) | -30.5 | 38.3

Row | Sequence | folding enthalpy [1] [kcal/mol] | Tm [2] [°C]
73 | GCGTTACGAAAGTACGC (((.(((....)))))) | -32.2 | 61.1
74 | GTGCCCGAAAGGGACCAC ((((((....)))..))) | -11.3 | 49.5
75 | GTCTTCGGAAACGGAGAC ((((.((....)).)))) | -39.1 | 50.4
76 | GCCCCTCGAAAGAGTGGC (((.(((....))).))) | -38 | 52.6
77 | GTCATCGAAAGATTGAC ((((((....))).))) | -26.9 | 40.7
78 | GCTTCCGAAAGGACTAGC ((((((....)))..))) | -16.2 | 35.7
79 | GTCCTGAAAAGGAC (((((....))))) | -31 | 55.9
80 | GATCTGCGTGCAGATC ((((((....)))))) | -34.5 | 66.7
81 | GCGTGTCACGC ((((...)))) | -31.1 | 57.7
82 | GCGGCAGCCGC ((((...)))) | -10.9 | 61.7
83 | GGAGTAGGAAACTACTCC (((((((....))))))) | -46.4 | 59
84 | GGCCCCCGAAAGGGAGCC (((.(((....))).))) | -27.1 | 66.8
85 | GAGGCGCCGAAAGGCCTC (((..(((....)))))) | -13.3 | 44.3
86 | GCGGTAGGAAACTACTGC ((.((((....)))).)) | -34.8 | 52.2
87 | GAATGCGAAAGCAATTC ((((((....))).))) | -18.7 | 48.4
88 | GCCGTTCGAAAGAATGGC (((.(((....))).))) | -40.1 | 62.6
89 | GTACCCGGAAACAGGTAC (((((.(....).))))) | -25.7 | 39.4
90 | GGAACCGGAAACGGCTCC (((.(((....))).))) | -28.5 | 50
91 | GGTGCACCGAAAGGTACC (((..(((....)))))) | -11.6 | 37.6
92 | GCCTCGCGAAAGCCAGGC ((((.((....)).)))) | -23.5 | 58.2
93 | GGGAAACGAAAGTTGCCC (((.(((....))).))) | -43.9 | 56.6
